The list is not random: actives were taken first. Their share in the collection is about 1.8%.
Runt-CBFb FRET: inhibitors of RUNX1 Runt–CBFb binding, primary screen, biochemical, FRET, Cerulean-Runt, Venus-CBFb, uHTS; 220,000 compounds, 0.46% hits; AID 1496, 2009; inhibition, % at 20 µM; Cerulean-Runt/Venus-CBFb FRET ratio 530/480, 1 h; Runt-related transcription factor 1 (Homo sapiens) + Core-binding factor subunit beta …;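 active = inhibition over about 50% at 20 µM in the single-dose screen, limit read from the data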;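 note: 0% = DMSO wells and 100% = excess unlabeled CBFb competitor control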
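Doses: 20 µM compound in 1% DMSO | Material: Cerulean-labeled Runt domain protein | Amount: Each fluorescent fusion protein 100 nM | Schedule: Two 1 h room-temperature incubations shielded from light | Measured by: FRET fluorescence | Evaluation: Loss of energy transfer signal | Controls: Unlabeled CBFb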
RanGTP-Impb inh: inhibitors of RanGTP-importin-beta interaction, primary screen, biochemical, FRET, CFP-Ran, YFP-importin-beta, homogeneous | Ran GTPase (GTP-bound) - importin-beta complex | cell-free CFP-Ran/YFP-importin-beta FRET ratio | inhibition, % (concentration not given with the values) | 300,000 compounds, 1.1% hits | AID 2216, 2009;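 active = more than half of the replicate wells show a fall in the fluorescence ratio signal beyond about 16%, limit read from the data, passing the limit was not always enough; inconclusive = exactly half of the replicate wells pass the set limit; inactive = fewer than half of replicates pass the limit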;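 note: 0% = DMSO wells and 100% = Ran loaded with GDP instead of GTP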
Hck Nef HTS: inhibitors of Nef-activated human Hck kinase, primary screen, biochemical, Z-Lyte FRET, 384-well, Hck-YEEI; Tyrosine-protein kinase HCK (Homo sapiens), P08631; Recombinant Hck-YEEI plus Nef, Z-Lyte FRET kinase assay; inhibition, % at 20 µM; 220,000 compounds, 0.68% hits;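 active = Hck-Nef kinase inhibition above about 50%, limit read from the data; inactive = inhibition below that limit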;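 note: 0% = DMSO with Hck plus Nef and 100% = Hck alone without Nef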
Target sequence (P08631 whole entry, looked up): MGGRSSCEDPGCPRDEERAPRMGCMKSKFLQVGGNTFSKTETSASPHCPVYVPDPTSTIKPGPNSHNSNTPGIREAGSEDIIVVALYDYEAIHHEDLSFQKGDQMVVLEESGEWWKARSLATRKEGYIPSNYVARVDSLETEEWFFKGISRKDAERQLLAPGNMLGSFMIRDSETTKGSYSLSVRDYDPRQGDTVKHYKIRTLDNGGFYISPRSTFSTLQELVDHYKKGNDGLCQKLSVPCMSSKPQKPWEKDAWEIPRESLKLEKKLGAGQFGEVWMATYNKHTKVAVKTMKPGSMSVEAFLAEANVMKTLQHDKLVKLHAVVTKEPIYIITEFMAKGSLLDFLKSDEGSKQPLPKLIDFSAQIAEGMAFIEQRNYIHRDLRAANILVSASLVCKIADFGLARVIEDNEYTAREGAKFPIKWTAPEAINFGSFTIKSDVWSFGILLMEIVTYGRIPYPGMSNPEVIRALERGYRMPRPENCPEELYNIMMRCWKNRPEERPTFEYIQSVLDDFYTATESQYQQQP
Runt-SMMHC FRET: inhibitors of RUNX1 Runt–CBFb-SMMHC binding, primary screen, biochemical, FRET, Cerulean-Runt, Venus-CBFb-SMMHC, uHTS | Runt-related transcription factor 1 (Homo sapiens) + Core-binding factor subunit beta … | Cerulean-Runt/Venus-CBFb-SMMHC FRET ratio 530/480, 1 h | inhibition, % at 20 µM | 220,000 compounds, 0.74% hits | AID 1434, 2008;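 active = mean inhibition across duplicate retests at 20 µM reaching about 50%, limit read from the data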;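 note: 0% = DMSO wells and 100% = wells with excess untagged CBFb-SMMHC; inhibitors lower the FRET ratio by blocking Runt binding to CBFb-SMMHC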
Hck Nef conf: retest of Hck:Nef kinase inhibitor hits, confirmation, biochemical, Z-Lyte FRET, 384-well, p-Tyr peptide counterscreen; shares compounds with Hck Nef HTS; Recombinant Hck-YEEI:Nef, Z-Lyte FRET kinase assay; calls only at 10 µM; 1,300 compounds, 28% hits; AID 463188, 2010;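 active = average inhibition of at least 50%, with Z-scores no higher than 3 in both the phospho-tyrosine peptide and fluorescence counterscreens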
Starred values were filed as active, the others as inactive; i = inactive; ? = inconclusive; nt = no result shown; + = active, no number.

SMILES	Runt-CBFb FRET	RanGTP-Impb inh	Hck Nef HTS	Runt-SMMHC FRET	Hck Nef conf
COc1ccc2nc(C)cc(SCC(=O)Nc3c(C)cccc3C)c2c1	-0.2	1.1	78.4*	-5.5	i
O=C(O)c1ccc(-c2ccc(/C=C3\NC(=O)N(Cc4ccc(Cl)cc4)C3=O)o2)cc1Cl	19.6	57.6*	52.5*	20.9	i
CC(=O)Nc1ncnc2c1c(-c1ccc(Cl)cc1)nn2C(C)(C)C	1.4	3.7	+	2.8	+
CCN1/C(=C\C=C2\C(=O)N(C)C(=S)N2C)Sc2ccccc21	15.1	0.2	71.6*	5.3	i
Nc1nonc1C(=O)N/N=C/c1ccc(-c2cccc(C(=O)O)c2)o1	22.1	-3.4	22.8	19.2	nt
COc1ccc2nc(C)cc(SCC(=O)NNC(=O)COc3ccc(C)cc3)c2c1	-3.5	5.2	-0.8	-8.0	nt
COc1cccc(N=Nc2c(N)[nH]n3c(=O)c4c(nc23)CCCC4)c1	-6.0	-1.3	17.0	-4.3	nt
O=c1c2ccccc2oc2ccc(C#CC3(O)CCCCC3)cc12	nt	0.7	nt	nt	nt
Cc1cc(NC(=O)c2ccc(S(=O)(=O)N3CCc4ccccc43)cc2)no1	-6.7	?	52.1*	-5.1	i
CCOc1ccc(Br)cc1S(=O)(=O)Nc1ccc(NC(=O)c2ccccc2F)cc1	-2.1	-5.1	2.0	3.4	nt
CC(C)C(C(=O)O)N1C(=O)/C(=C/c2cccn2C)SC1=S (stereo unspecified)	-43.5	nt	2.6	-68.1	nt
C=CC[C@]12C[C@@H](OC)C(=O)C=C1O[C@@H](c1ccc(OC)c(OC)c1)[C@H]2C	nt	0.2	nt	nt	nt
CC1=C(C#N)C(=O)NC(=O)/C1=C\c1ccc(-c2ccc(C)cc2[N+](=O)[O-])o1	33.0	-0.2	99.8*	12.4	+
Cc1ccc(C)c(NC(=O)c2cc3ccccn3n2)c1	-0.3	-2.0	11.3	2.5	nt
CCN1CCCc2cc(CN(CCN3CCOCC3)C(=S)Nc3cc(F)cc(F)c3)ccc21	-1.6	-2.2	55.2*	-1.6	i
CC(C)C(NC(=O)c1ccccc1F)C(=O)NCCc1ccccn1 (stereo unspecified)	0.1	-0.3	17.5	-2.1	nt
Cc1ccc(Nc2nc(=O)c3cc([N+](=O)[O-])ccc3s2)cc1	1.5	6.2	57.4*	-2.3	i
Oc1ccc(/C=N/Nc2cc(N3CCCC3)nc(N3CCCC3)n2)cc1	2.2	85.8*	0.5	-0.8	nt
COC(=O)CCC(=O)OC1(C)C(=O)C2=COC(c3ccc(OC)cc3)=CC2=C(Br)C1=O (stereo unspecified)	38.2	-19.4	93.5*	-19.5	+
CC(=O)Nc1sc(N/N=C/c2ccc(O)cc2)nc1-c1ccc(C)cc1	6.7	0.2	68.7*	0.3	i
c1ccc(-n2cnc3ccccc32)nc1	nt	-1.0	nt	nt	nt
CC(Nc1ccc(F)cc1)=[N+](C)CCNS(=O)(=O)c1ccc(Cl)cc1	nt	-3.3	nt	nt	nt
Cc1ccc(-c2nnc(SCC(=O)N(C)C)nc2-c2ccc(C)cc2)cc1	nt	-4.0	nt	nt	nt
Cc1cc(C(=O)N/N=C2\CC(=O)c3ccccc32)c(C)n1-c1ccc(F)cc1	-3.5	1.8	53.2*	-7.9	i
CCCc1n(CC(O)COC2CCCCC2)c2ccccc2[n+]1C (stereo unspecified)	nt	0.2	17.6	nt	nt
Cc1ccc(NC(=O)CCNS(=O)(=O)c2ccc3[nH]c(=O)oc3c2)cc1N(C)C	nt	-0.1	nt	nt	nt
CC(O)C(C(=O)OCc1ccc([N+](=O)[O-])cc1)N1C(=O)c2ccccc2C1=O (stereo unspecified)	0.6	nt	70.7*	1.1	i
O=C(Cn1c2ccc(F)cc2c2nc3n(c(=O)c21)CCS3)Nc1ccccc1C(F)(F)F	-1.9	0.5	89.2*	-7.1	i

Screening results deposited in PubChem by several laboratories.
